The target in series [1] is T1, Nitric oxide synthase 3 (Bos taurus) (UniProt P29473).
T1 sequence (whole entry): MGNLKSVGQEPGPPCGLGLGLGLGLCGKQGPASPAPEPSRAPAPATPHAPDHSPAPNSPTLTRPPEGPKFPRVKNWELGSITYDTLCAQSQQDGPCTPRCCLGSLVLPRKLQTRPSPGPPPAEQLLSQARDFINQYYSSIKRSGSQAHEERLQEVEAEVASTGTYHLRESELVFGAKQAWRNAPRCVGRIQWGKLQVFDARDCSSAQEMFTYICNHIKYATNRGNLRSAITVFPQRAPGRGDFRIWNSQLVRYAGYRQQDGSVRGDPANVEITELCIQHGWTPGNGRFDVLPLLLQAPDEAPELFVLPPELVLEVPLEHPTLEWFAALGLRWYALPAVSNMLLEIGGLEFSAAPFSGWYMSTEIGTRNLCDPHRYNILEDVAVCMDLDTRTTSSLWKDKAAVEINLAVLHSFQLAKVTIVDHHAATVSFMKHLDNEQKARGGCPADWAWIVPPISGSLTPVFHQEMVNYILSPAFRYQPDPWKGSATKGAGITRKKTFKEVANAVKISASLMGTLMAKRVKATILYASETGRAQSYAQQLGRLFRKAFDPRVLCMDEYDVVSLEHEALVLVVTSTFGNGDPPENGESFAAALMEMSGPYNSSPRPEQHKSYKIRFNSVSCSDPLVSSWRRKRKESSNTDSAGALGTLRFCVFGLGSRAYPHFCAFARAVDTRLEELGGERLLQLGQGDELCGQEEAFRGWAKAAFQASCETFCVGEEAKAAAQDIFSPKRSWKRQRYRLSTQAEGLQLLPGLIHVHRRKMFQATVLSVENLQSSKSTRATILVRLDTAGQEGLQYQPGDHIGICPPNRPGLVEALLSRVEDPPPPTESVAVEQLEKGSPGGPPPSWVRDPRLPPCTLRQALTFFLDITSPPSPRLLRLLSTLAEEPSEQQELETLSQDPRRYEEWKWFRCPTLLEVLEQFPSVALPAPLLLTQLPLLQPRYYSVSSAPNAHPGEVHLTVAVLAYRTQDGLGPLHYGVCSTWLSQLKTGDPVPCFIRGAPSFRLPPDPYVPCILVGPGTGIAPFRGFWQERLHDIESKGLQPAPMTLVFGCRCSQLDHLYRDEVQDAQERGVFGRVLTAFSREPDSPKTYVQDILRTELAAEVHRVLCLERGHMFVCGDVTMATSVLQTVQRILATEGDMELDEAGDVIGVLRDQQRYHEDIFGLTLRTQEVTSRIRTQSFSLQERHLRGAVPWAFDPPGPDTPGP
The experiment in a line: Substrate activity at recombinant bovine eNOS assessed as enzyme mediated nitrite production after 40 mins by Griess reagent base LDH assay. In short, it runs like this: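 Run for 40 min alongside an l-arginine positive control and a negative control. Stopped with ice-cold 20 mM HEPES pH 5.5, 2 mM EDTA, 2 mM EGTA. NO-derived nitrite quantified by Griess colorimetry (nitrate/nitrite LDH method).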

Series [2] in a line: Drug metabolism is PBS buffer assessed as compound conversion after 3 hrs by 1H NMR spectroscopy.

Molecules are shown by their SMILES. Where a SMILES comes first, the peptide text is derived from it.

As to `N=C(N)NCCC[C@H](N)C(=O)Nc1ccncc1`, in series [1], the Activity was determined as 22 µM. In addition, in series [2], the degraded at 3 h is 41%.

Consider `CN(Cc1ccncc1)C(=O)[C@@H](N)CCCNC(=N)N`, for which the Activity in series [1] was determined as 21 µM.

Consider `N=C(N)NCCC[C@H](N)C(=O)NCc1ccncc1`, for which the Activity in series [1] was determined as 48 µM.

As to `N=C(N)NCCC[C@H](N)C(=O)N[C@@H](Cc1cccnc1)C(=O)O` (HELM PEPTIDE1{R.[O=C(O)[C@H](Cc1cccnc1)N[*:1]]}$$$$V2.0), the Activity in series [1] is 38 µM.

On to `CN(Cc1cccnc1)C(=O)[C@@H](N)CCCNC(=N)N`, for which, in series [1], the Activity is 23 µM.

On to `CC(NC(=O)[C@@H](N)CCCNC(=N)N)c1cccnc1` (stereo partly drawn), for which the Activity in series [1] amounted to 26 µM.

Regarding `N/C(=N\O)NCCCCC(=O)NCc1ccncc1`, the Activity in series [1] came out at 29 µM.

As for `N=C(N)NCCC[C@H](N)C(=O)O`, the Activity in series [1] was 25 µM.

For `N=C(N)NCCC[C@H](N)C(=O)NCc1cccnc1`, the Activity in series [1] was 22 µM.

With `N/C(=N\O)NCCC[C@H](N)C(=O)NCc1ccncc1`, in series [1], the Activity came to 26 µM.

For `CC(NC(=O)[C@@H](N)CCCNC(=N)N)c1ccncc1` (stereo partly drawn), the Activity in series [1] was 20 µM.

Take `CC(=O)N[C@@H](CCCN/C(N)=N/O)C(=O)NCc1ccncc1`: in series [1], the Activity stood at 27 µM.
